Test system: HEK-293T
Assay: Multiplex assay against HEK293T;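 for Population Tubulin-Different-Phenotype (%): share of the cells with healthy nuclei that show this phenotype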
Format: toxicity, cell-based
Details: human
Outline: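 On a CQ1 microscope at 37°C and 5% CO2, live cells were imaged after compound addition. They had been stained at seeding with Hoechst33342, BioTracker Green Microtubule Cytoskeleton Dye, MitoTracker Red and Annexin V Alexa Fluor 680. CellPathfinder machine-learning gating assigned cells to Hoechst high-intensity objects or normal cells, normal cells to healthy, pyknosed or fragmented nuclei, and pyknosed cells to mitotic or apoptotic. Tubulin, mitochondrial-mass and membrane-permeability phenotypes are per cents of healthy-nucleus cells.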

[1] = 12 h, 1 µM, compound concentration 1 uM, replicate 1
[2] = 12 h, 1 µM, compound concentration 1 uM, replicate 2
[3] = 12 h, 10 µM, compound concentration 10 uM, replicate 1
[4] = 12 h, 10 µM, compound concentration 10 uM, replicate 2
[5] = 24 h, 1 µM, compound concentration 1 uM, replicate 1
[6] = 24 h, 1 µM, compound concentration 1 uM, replicate 2
[7] = 24 h, 10 µM, compound concentration 10 uM, replicate 1
[8] = 24 h, 10 µM, compound concentration 10 uM, replicate 2
[9] = 48 h, 1 µM, compound concentration 1 uM, replicate 1
[10] = 48 h, 1 µM, compound concentration 1 uM, replicate 2
[11] = 48 h, 10 µM, compound concentration 10 uM, replicate 1
[12] = 48 h, 10 µM, compound concentration 10 uM, replicate 2

In the case of CC(C)(C)NC[C@H](O)COc1nsnc1N1CCOCC1 [TIMOLOL], the “Population Apoptotic (%)” value [1] was 47%, the “Population Fragmented Nuclei (%)” value [1] was 10% and the “Population Healthy Nuclei (%)” value [1] was 39%. The “Population Hoechst High Intensity Objects (%)” value [1] was 14%, the “Population Membrane Permeable-Phenotype (%)” value [1] was 4% and the “Population Mitochondria Different-Phenotype (%)” value [1] was 77%. The “Population Mitotic Cells (%)” value [1] was 52%, the “Population Normal (%)” value [1] was 85% and the “Population Pyknosed Nuclei (%)” value [1] was 50%. The “Population Tubulin-Different-Phenotype (%)” value [1] was 36%, the “Total Cell Count” value [1] was 281 and the “Population Apoptotic (%)” value [2] was 12%. For the same compound, the “Population Fragmented Nuclei (%)” value [2] was 5%, the “Population Healthy Nuclei (%)” value [2] was 48% and the “Population Hoechst High Intensity Objects (%)” value [2] was 3%. The “Population Membrane Permeable-Phenotype (%)” value [2] was 8%, the “Population Mitochondria Different-Phenotype (%)” value [2] was 19% and the “Population Mitotic Cells (%)” value [2] was 87%. The “Population Normal (%)” value [2] was 96%, the “Population Pyknosed Nuclei (%)” value [2] was 45% and the “Population Tubulin-Different-Phenotype (%)” value [2] was 22%. The “Total Cell Count” value [2] was 280, the “Population Apoptotic (%)” value [3] was 55% and the “Population Fragmented Nuclei (%)” value [3] was 9%. For the same compound, the “Population Healthy Nuclei (%)” value [3] was 40%, the “Population Hoechst High Intensity Objects (%)” value [3] was 13% and the “Population Membrane Permeable-Phenotype (%)” value [3] was 2%. For the same compound, the “Population Mitochondria Different-Phenotype (%)” value [3] was 87%, the “Population Mitotic Cells (%)” value [3] was 44% and the “Population Normal (%)” value [3] was 86%. The “Population Pyknosed Nuclei (%)” value [3] was 49%, the “Population Tubulin-Different-Phenotype (%)” value [3] was 53% and the “Total Cell Count” value [3] was 293. The “Population Apoptotic (%)” value [4] was 8%, the “Population Fragmented Nuclei (%)” value [4] was 3% and the “Population Healthy Nuclei (%)” value [4] was 50%. The “Population Hoechst High Intensity Objects (%)” value [4] was 3%, the “Population Membrane Permeable-Phenotype (%)” value [4] was 4% and the “Population Mitochondria Different-Phenotype (%)” value [4] was 23%. For the same compound, the “Population Mitotic Cells (%)” value [4] was 91%, the “Population Normal (%)” value [4] was 96% and the “Population Pyknosed Nuclei (%)” value [4] was 46%. The “Population Tubulin-Different-Phenotype (%)” value [4] was 17%, the “Total Cell Count” value [4] was 261 and the “Population Apoptotic (%)” value [5] was 49%. The “Population Fragmented Nuclei (%)” value [5] was 8%, the “Population Healthy Nuclei (%)” value [5] was 43% and the “Population Hoechst High Intensity Objects (%)” value [5] was 12%. The “Population Membrane Permeable-Phenotype (%)” value [5] was 1%, the “Population Mitochondria Different-Phenotype (%)” value [5] was 58% and the “Population Mitotic Cells (%)” value [5] was 50%. For the same compound, the “Population Normal (%)” value [5] was 87%, the “Population Pyknosed Nuclei (%)” value [5] was 47% and the “Population Tubulin-Different-Phenotype (%)” value [5] was 41%. For the same compound, the “Total Cell Count” value [5] was 293, the “Population Apoptotic (%)” value [6] was 8% and the “Population Fragmented Nuclei (%)” value [6] was 7%. The “Population Healthy Nuclei (%)” value [6] was 67%, the “Population Hoechst High Intensity Objects (%)” value [6] was 1% and the “Population Membrane Permeable-Phenotype (%)” value [6] was 11%. The “Population Mitochondria Different-Phenotype (%)” value [6] was 12%, the “Population Mitotic Cells (%)” value [6] was 91% and the “Population Normal (%)” value [6] was 98%. For the same compound, the “Population Pyknosed Nuclei (%)” value [6] was 24%, the “Population Tubulin-Different-Phenotype (%)” value [6] was 30% and the “Total Cell Count” value [6] was 363. The “Population Apoptotic (%)” value [7] was 44%, the “Population Fragmented Nuclei (%)” value [7] was 6% and the “Population Healthy Nuclei (%)” value [7] was 57%. The “Population Hoechst High Intensity Objects (%)” value [7] was 12%, the “Population Membrane Permeable-Phenotype (%)” value [7] was 2% and the “Population Mitochondria Different-Phenotype (%)” value [7] was 70%. For the same compound, the “Population Mitotic Cells (%)” value [7] was 55%, the “Population Normal (%)” value [7] was 87% and the “Population Pyknosed Nuclei (%)” value [7] was 35%. For the same compound, the “Population Tubulin-Different-Phenotype (%)” value [7] was 40%, the “Total Cell Count” value [7] was 360 and the “Population Apoptotic (%)” value [8] was 8%. For the same compound, the “Population Fragmented Nuclei (%)” value [8] was 3%, the “Population Healthy Nuclei (%)” value [8] was 71% and the “Population Hoechst High Intensity Objects (%)” value [8] was 3%. For the same compound, the “Population Membrane Permeable-Phenotype (%)” value [8] was 4%, the “Population Mitochondria Different-Phenotype (%)” value [8] was 17% and the “Population Mitotic Cells (%)” value [8] was 91%. For the same compound, the “Population Normal (%)” value [8] was 96%, the “Population Pyknosed Nuclei (%)” value [8] was 24% and the “Population Tubulin-Different-Phenotype (%)” value [8] was 18%. The “Total Cell Count” value [8] was 355, the “Population Apoptotic (%)” value [9] was 52% and the “Population Fragmented Nuclei (%)” value [9] was 18%. For the same compound, the “Population Healthy Nuclei (%)” value [9] was 46%, the “Population Hoechst High Intensity Objects (%)” value [9] was 10% and the “Population Membrane Permeable-Phenotype (%)” value [9] was 6%. The “Population Mitochondria Different-Phenotype (%)” value [9] was 23%, the “Population Mitotic Cells (%)” value [9] was 47% and the “Population Normal (%)” value [9] was 89%. For the same compound, the “Population Pyknosed Nuclei (%)” value [9] was 34%, the “Population Tubulin-Different-Phenotype (%)” value [9] was 33% and the “Total Cell Count” value [9] was 373. The “Population Apoptotic (%)” value [10] was 16%, the “Population Fragmented Nuclei (%)” value [10] was 5% and the “Population Healthy Nuclei (%)” value [10] was 82%. The “Population Hoechst High Intensity Objects (%)” value [10] was 2%, the “Population Mitochondria Different-Phenotype (%)” value [10] was 3% and the “Population Mitotic Cells (%)” value [10] was 83%. The “Population Normal (%)” value [10] was 97%, the “Population Pyknosed Nuclei (%)” value [10] was 12% and the “Population Tubulin-Different-Phenotype (%)” value [10] was 25%. The “Total Cell Count” value [10] was 733, the “Population Apoptotic (%)” value [11] was 42% and the “Population Fragmented Nuclei (%)” value [11] was 12%. For the same compound, the “Population Healthy Nuclei (%)” value [11] was 65%, the “Population Hoechst High Intensity Objects (%)” value [11] was 5% and the “Population Membrane Permeable-Phenotype (%)” value [11] was 0%. The “Population Mitochondria Different-Phenotype (%)” value [11] was 23%, the “Population Mitotic Cells (%)” value [11] was 57% and the “Population Normal (%)” value [11] was 94%. The “Population Pyknosed Nuclei (%)” value [11] was 22%, the “Population Tubulin-Different-Phenotype (%)” value [11] was 20% and the “Total Cell Count” value [11] was 545. For the same compound, the “Population Apoptotic (%)” value [12] was 6%, the “Population Fragmented Nuclei (%)” value [12] was 7% and the “Population Healthy Nuclei (%)” value [12] was 85%. For the same compound, the “Population Hoechst High Intensity Objects (%)” value [12] was 2%, the “Population Membrane Permeable-Phenotype (%)” value [12] was 2% and the “Population Mitochondria Different-Phenotype (%)” value [12] was 4%. The “Population Mitotic Cells (%)” value [12] was 93%, the “Population Normal (%)” value [12] was 97% and the “Population Pyknosed Nuclei (%)” value [12] was 7%. The “Population Tubulin-Different-Phenotype (%)” value [12] was 17% and the “Total Cell Count” value [12] was 660.

From ChEMBL document CHEMBL4689842, “EUbOPEN Chemogenomics Library wave 1” (2021)
